Tests used:
[1] = system: Hepatitis B virus; experiment: Antiviral activity against Hepatitis B virus infected in human HepG2.2.15 cells assessed as inhibition of HBsAg secretion at 20 uM supplemented with fresh medium containing compound every 3 days for 6 days and measured on day 9 by ELISA relative to control; assay type: functional
In short: (§1)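 HepG2.2.15 cells were exposed to compound for up to 9 days. The initial screen used 20 µM for 9 days, with lamivudine (20 µM) as positive control. Follow-up used 10, 20 or 40 µM sampled at days 3, 6 and 9. HBsAg and HBeAg were quantified in culture supernatant by ELISA and compared with a no-drug control. Results are mean ± SD of three experiments.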

[2] = system: Hepatitis B virus; experiment: Antiviral activity against Hepatitis B virus infected in human HepG2.2.15 cells assessed as inhibition of HBeAg secretion at 20 uM supplemented with fresh medium containing compound every 3 days for 6 days and measured on day 9 by ELISA relative to control; assay type: functional; in short: as §1
[3] = Cytotoxicity against human HepG2 cells supplemented with fresh medium containing compound every 3 days for 9 days measured post-last dose by MTT assay; assay type: cell-based
In short: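 HepG2 cells were exposed to compound for 3 or 9 days and viability was read by MTT assay. CC50 is the concentration causing 50% cytotoxicity. Results are mean ± SD of three experiments.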

In the case of `C[C@@]1(F)[C@H](O)[C@@H](CO)O[C@H]1n1nnc2c(=O)[nH]cnc21`, the “inhibition (INH)” value [1] is reported as 8.5%, the “inhibition (INH)” value [2] is reported as 7.4% and the CC50 at 216 h [3] is reported as over 600 µM.

Reference: ChEMBL document CHEMBL4340532, “Design, synthesis, and biological evaluation of novel 2'-deoxy-2'-fluoro-2'-C-methyl 8-azanebularine derivatives as potent anti-HBV agents” (Bioorg Med Chem Lett, 2019)
